Screens deposited in PubChem BioAssay by several laboratories.
proKLK7 act: activates the human kallikrein-7 zymogen | P49862 | purified proKLK7, EDANS-DABCYL substrate fluorescence; 100% is mature enzyme control, 0% vehicle | activation, % at 7 µM | 370,000 tested, 0.9% active | AID 652039;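 active means activation above the mean of all tested compounds plus 3 SD, computed per campaign excluding outliers beyond control limits, cut at about 13% in these data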
Runt-CBFb FRET: Runt domain-CBFb interaction inhibition. Q01196+Q13951. Cerulean-Runt/Venus-CBFb FRET ratio 530/480, 1 h. inhibition, % at 20 µM. 220,000 tested, 0.46% active. AID 1496;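 active means inhibition over about 50% at 20 µM in the single-dose screen, limit read from the data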;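 further: 0% = DMSO wells and 100% = excess unlabeled CBFb competitor control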
Target sequence (Q01196 whole entry, looked up, the tested form may be a part): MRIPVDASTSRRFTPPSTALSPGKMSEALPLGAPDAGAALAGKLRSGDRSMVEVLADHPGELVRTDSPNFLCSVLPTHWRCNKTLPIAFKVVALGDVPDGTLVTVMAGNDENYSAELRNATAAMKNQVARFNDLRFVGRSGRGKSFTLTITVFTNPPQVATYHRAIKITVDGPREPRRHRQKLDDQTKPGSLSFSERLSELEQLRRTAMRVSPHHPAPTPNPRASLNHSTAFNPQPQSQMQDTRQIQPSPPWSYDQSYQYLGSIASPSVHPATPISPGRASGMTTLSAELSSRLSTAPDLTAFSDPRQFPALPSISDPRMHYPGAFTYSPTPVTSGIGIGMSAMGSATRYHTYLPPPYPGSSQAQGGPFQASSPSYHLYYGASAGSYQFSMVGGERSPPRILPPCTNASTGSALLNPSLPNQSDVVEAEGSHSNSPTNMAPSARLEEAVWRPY
Target sequence (Q13951 whole entry, looked up, the tested form may be a part): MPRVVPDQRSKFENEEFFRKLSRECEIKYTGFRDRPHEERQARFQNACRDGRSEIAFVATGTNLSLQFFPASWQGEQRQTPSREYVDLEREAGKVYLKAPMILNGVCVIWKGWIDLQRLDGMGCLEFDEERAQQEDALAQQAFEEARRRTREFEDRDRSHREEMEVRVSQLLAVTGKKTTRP
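test system = Cerulean-tagged RUNX1 Runt domain (FRET donor) fusion protein | reagent = Venus-CBFb binding partner, 100 nM | incubation = protein complex preformed 1 h, compound exposure 1 h, room temperature, dark | detection = FRET fluorescence | read-out basis = loss of energy transfer signal | controls = 5 µM unlabeled CBFb as full-inhibition high control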
RanGTP-Imp inh: disruptors of Ran-importin-beta complex formation – biochemical, FRET, CFP-Ran, YFP-importin-beta, homogeneous, primary screen; inhibition, % (test concentration not listed); cell-free CFP-Ran/YFP-importin-beta FRET ratio; 300,000 tested, 1.1% active; AID 2216;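 active means more than half of the replicate wells show a fall in the fluorescence ratio signal beyond about 16%, limit read from the data, passing the limit was not always enough; inconclusive means exactly half of the replicate wells pass the set limit; inactive means fewer than half of replicates pass the limit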;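 further: 0% = DMSO wells and 100% = Ran loaded with GDP instead of GTP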
AI-2 QS modul: modulates the Vibrio harveyi AI-2 quorum sensing system | Vibrio harveyi JMH597 AI-2 luminescence/OD600 ratio, 9 h; hits give low values; strain lacks LuxN and CqsS sensors; 0 = neutral-control median | activity change, % at 7.5 µM | 300,000 tested, 0.4% active | AID 2094; in the data active means activity change below about -75%, passing the limit was not always enough; inconclusive means no clear call, values can overlap the other calls;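 further: luminescence divided by OD600 gain over 9 h not by final OD600 alone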
Runt-SMMHC FRET: inhibitors of human RUNX1 Runt domain binding to CBFb-SMMHC; inhibition, % at 20 µM; 220,000 tested, 0.74% active; Q01196+Q13951; Cerulean-Runt/Venus-CBFb-SMMHC FRET ratio 530/480, 1 h; AID 1434;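 active means mean inhibition across duplicate retests at 20 µM reaching about 50%, limit read from the data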;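 further: 0% = DMSO wells and 100% = wells with excess untagged CBFb-SMMHC; inhibitors lower the FRET ratio by blocking Runt binding to CBFb-SMMHC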
Wee1 stabilizer: inhibitors of human Wee1 degradation; reporter increase, % at 5 µM; HeLa Luc-Wee1K328M stability, luciferase luminescence; 100% = proteasome inhibitor MG132 effect; 220,000 tested, 1.2% active; P30291;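 active means activation above the mean of all tested compounds plus 3 SD, set per screening run, cut at about 8.8% in these data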;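 further: cells exposed to compound for 20 h before luminescence read; 0% = DMSO alone and 100% = MG132 at 30 µM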
Wee1 stab conf: human Wee1 degradation inhibition, confirmation; AID 1410; activation, % at 5 µM; 1,100 tested, 4% active; shares compounds with Wee1 stabilizer; HeLa Luc-Wee1K328M degradation, luminescence; vehicle 0%, proteasome-blocked wells 100%; in the data active means activation above about 8.9%
* = called active by the depositor; ? = inconclusive; · = not tested or not shown. Shown are actives, neighbours in structure and some others; about 2.9% of the full set was active somewhere.

SMILES	proKLK7 act	Runt-CBFb FRET	RanGTP-Imp inh	AI-2 QS modul	Runt-SMMHC FRET	Wee1 stabilizer	Wee1 stab conf
Cc1ccc(C(=O)NC2CC(C)(C)NC(C)(C)C2)cc1C	0	-1	4	10	-8	12*	-5
Cc1nc(NC(=O)c2ccc(F)cc2)sc1C(=O)Nc1ccc2c(c1)CCC2	0	-1	4	4	4	0	·
CCOC(=O)c1ccc(OC)c(OC)c1Cl	0	-1	-5	15	1	1	·
COc1cc(/C=N/Nc2nc(=O)[nH]nc2C)ccc1O	0	2	?	20	-2	17*	-3
Cc1ccc(NC(=S)N2CCCC(O)C2)cc1 (configuration not stated)	0	0	-5	19	1	14*	2
COc1cc2c(cc1OC)C(c1ccc3c(c1)Cc1ccccc1-3)OC(=O)C2 (configuration not stated)	-1	·	·	·	·	·	·
CNC(=O)Cn1nc(C)c2ccccc2c1=O	0	-3	1	3	2	-2	·
O=C(NCc1ccco1)C1CCCN1S(=O)(=O)c1ccc2ccccc2c1 (configuration not stated)	0	2	0	32	1	4	·
COc1ccc(-c2c(NC(C)=O)n(C)c3ccccc3c2=O)cc1	10	0	0	20	3	1	·
COc1ccccc1-[n+]1c(C)cc(/C=C2\Sc3ccccc3N2C)cc1C	0	6	1	?	63*	3	·
Nc1c(C(=O)O)sc2nc(-c3ccccc3)cc(-c3ccccc3)c12	-1	9	-23	11	-138	11*	1
CC(=O)CCC(=O)N1CCC(n2nccc2NC(=O)c2ccccc2C)CC1	0	·	6	24	·	·	·
CSCC(C)N1CCC(n2nccc2NC(=O)c2ccc3c(c2)OCO3)CC1 (configuration not stated)	1	·	11	20	·	·	·
C=CCOc1c(CNC2CCCC2)cc(Cl)cc1OC	0	1	10	17	3	-2	·
N#Cc1ccccc1OCC(=O)NC(=O)NCc1ccccc1	0	0	-3	17	-1	15*	-2
CC(=O)C1=NOC2C(=O)N(c3ccccc3)C(=O)C12 (configuration not stated)	0	·	7	15	·	·	·
Cc1ccn2c(c1)nc(=S)n2C(=O)c1ccccc1	0	12	2	6	3	14*	2
CCOC(=O)c1sc(NC(=O)CNC(=O)Cn2cnc3sc(C)c(C)c3c2=O)nc1C	0	-2	-4	14	-4	11*	-2
CCn1cc(C(=O)OCC(=O)c2ccccc2)c(=O)c2ccc(C)nc21	0	-1	6	20	2	12*	-1
CCOC(=O)N1CCN(C(=O)C[C@H]2C[C@@]3(C(=O)OC)C(=C[C@H](C4CCCC4)O[C@@H]3C)N(Cc3cccc4ccccc34)C2=O)CC1	0	·	·	·	·	·	·
OC(c1ccccc1)(c1ccccc1)C1CCN(CCCOc2cccc(Cl)c2)CC1	0	·	·	·	·	·	·
O=S(=O)(NC(=NCc1ccccc1)c1ccc(F)cc1)c1ccc(Cl)cc1	0	-1	1	15	1	3	·
COc1ccccc1-n1cnnc1SCC(=O)Nc1nc(C)c(Cl)cc1Cl	0	0	1	7	4	13*	3
Cc1ccc2nc3c(cc2c1)c(NC(=O)C1CCCO1)nn3CC(C)C (configuration not stated)	0	41	71*	4	59*	0	·
O=C(N[C@H](C(=O)N1CCC[C@H]1C(=O)NCCc1ccccc1Cl)C1CCCCC1)c1ccc(Cl)c(Cl)c1	1	·	·	·	·	·	·
SMILES	proKLK7 act	Runt-CBFb FRET	RanGTP-Imp inh	AI-2 QS modul	Runt-SMMHC FRET	Wee1 stabilizer	Wee1 stab conf
COC(=O)CC#C[C@H](C)[C@@H](NS(=O)(=O)c1ccc([N+](=O)[O-])cc1)C(C)(C)C	0	·	·	·	·	·	·
O=C(Nc1ccc(C(F)(F)F)cc1)C1CCN(S(=O)(=O)c2ccc(N3CCCC3=O)cc2)CC1	0	·	5	32	·	·	·
COc1ccc(C(=O)Nc2ccc3cn[nH]c3c2)c(OC)c1	0	-2	1	11	-2	8	·
Fc1cccc(CSc2nc3ncc(Cl)cc3[nH]2)c1	0	2	2	28	-8	11*	-2
CCOc1ccc(NC(=O)CSc2ccc(-c3cccnc3)nn2)cc1	0	·	-2	25	·	·	·
O=S1(=O)N[C@H](c2ccccc2)COc2cc(Br)ccc21	0	·	·	·	·	·	·
COCCOC(=O)c1c(C)oc2ccc(OCc3ccccc3)cc12	0	-4	-2	-6	-2	14*	0
C=CCn1c(O)c(N=NC(=O)OC(C)(C)C)c2ccccc21	0	1	-2	16	-1	1	·
CC(=O)c1c(C)[nH]c(C(=O)N2CCCC(C)C2)c1C (configuration not stated)	0	·	-3	15	·	·	·
O=C(NCc1ccco1)/C(=C\c1ccco1)NC(=O)c1cccs1	1	12	-2	6	-5	30*	4
COc1ccc(NC(=S)c2ccc(N(C)C)cc2)cc1	0	6	4	6	-3	13*	0
CCCC(=O)NNC(=O)c1c(O)c2ccccc2[nH]c1=O	0	2	0	7	-1	-1	·
CCOc1cc(/C=C2\C(=O)ON=C2C)ccc1OCc1ccccc1	1	-2	?	20	-2	18*	1
C=CCCC(=O)N1C[C@H]2CON(C)[C@H]2C[C@H]1c1cccc(Oc2ccccc2)c1	0	·	·	·	·	·	·
CC(=O)c1cccc(N(C(=O)CNC(=O)c2ccco2)C(C(=O)NCc2ccco2)c2ccccc2)c1 (configuration not stated)	1	-1	-2	28	2	19*	-3
CC(=O)CCC(=O)OCC(=O)Nc1ccc(SC(F)F)cc1	0	2	-1	5	2	-3	·
O=C(/C=C/c1ccco1)NC(=S)Nc1cccc(-c2nc3ccccc3s2)c1	0	·	-5	23	·	13*	8
CC(C)(C)c1ccc(/C=N/NC(=S)NCc2ccccc2)cc1	1	2	-2	16	0	17*	0
COCCNCc1ccccc1[N+](=O)[O-]	1	·	·	·	·	·	·
CC(c1ccco1)N(C(=O)c1cccc(Br)c1)c1ccccn1 (configuration not stated)	0	·	1	-21	·	·	·
